According to ChEMBL document CHEMBL1156266, “Antisense oligonucleotides containing conformationally constrained 2',4'-(N-methoxy)aminomethylene and 2',4'-aminooxymethylene and 2'-O,4'-C-aminomethylene bridged nucleoside analogues show improved potency in animal models” (J Med Chem, 2010):
The source made the active and inactive calls. The calls are words filed in the database; no cut-off is given here.

Columns and labels:
Mus musculus [1] = assay: Toxicity in BALB/c mouse assessed as effect on liver weight at 0.5 to 14.8 mg/kg, ip administered twice a week for 3 weeks measured after 72 hrs of last dose; format: organism-based; design: dose 0.5-14.8 mg/kg, route intraperitoneal; conditions: in vivo
Outline: (§1)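 Male Balb/c mice, ip ASO in PBS twice weekly for 3 weeks at four dose levels. Body weight recorded before each dose. Killed 3 days after last dose. Organ weights normalized to body weight, expressed relative to the saline-treated group.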

Mus musculus [2] = assay: Toxicity in BALB/c mouse assessed as effect on kidney weight at 0.5 to 14.8 mg/kg, ip administered twice a week for 3 weeks measured after 72 hrs of last dose; format: organism-based; design: dose 0.5-14.8 mg/kg, route intraperitoneal; conditions: in vivo; outline: as §1
Mus musculus [3] = assay: Toxicity in BALB/c mouse assessed as effect on body weight at 0.5 to 14.8 mg/kg, ip administered twice a week for 3 weeks measured after 72 hrs of last dose; format: organism-based; design: dose 0.5-14.8 mg/kg, route intraperitoneal; conditions: in vivo; outline: as §1
Mus musculus [4] = assay: Toxicity in BALB/c mouse assessed as increase in spleen weight at 0.5 to 14.8 mg/kg, ip administered twice a week for 3 weeks measured after 72 hrs of last dose; format: organism-based; design: dose 0.5-14.8 mg/kg, route intraperitoneal; conditions: in vivo; outline: as §1
Mus musculus [5] = assay: Reduction in PTEN mRNA expression in ip dosed BALB/c mouse liver administered twice a week for 3 weeks measured after 72 hrs of last dose by RT-PCR analysis; format: functional
Outline: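 Male Balb/c mice, 6-week-old, ASO in PBS ip twice weekly for 3 weeks, four dose levels. Killed 72 h after last dose. Liver homogenized in guanidine isothiocyanate buffer, RNA column-purified. PTEN RNA by fluorescence qRT-PCR, normalized to cyclophilin A. Errors are SD.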

Nucleic Acid = assay: Binding affinity to mouse PTEN mRNA assessed as melting temperature at 4 uM by thermal denaturation assay; format: nucleic-acid assay
Outline: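 Duplex with complementary length-matched RNA; UV absorbance versus temperature curves in 100 mM Na+, 10 mM phosphate, 0.1 mM EDTA, 4 μM each strand. Tm is the average of two experiments.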

[6] = Reduction in PTEN mRNA expression in mouse bEND.3 cells after 24 hrs by qRT-PCR analysis; format: functional, cell-based; conditions: for IC50: BEND3, 24 h
Outline: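 bEnd.3 cells in DMEM/10% FBS, seeded at 1 × 10^4 cells/well the day before. Transfected 4 h at 37 °C with Lipofectin 3 μg/mL in OptiMEM, eight 1:2 dilutions (40 nM to 312.5 pM), then refed with complete medium for 24 h. PTEN RNA by qRT-PCR, normalized to cyclophilin A, as % untreated control. Triplicate plates. IC50 from sigmoidal fit, top 100%, bottom 0%.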

Mus musculus [7] = assay: Reduction in PTEN mRNA expression in BALB/c mouse liver at 37 mg/kg, ip administered once a week for 3 weeks measured after 72 hrs of last dose by RT-PCR analysis; format: functional, organism-based; design: dose 37 mg/kg
Mus musculus [8] = assay: Hepatotoxicity in BALB/c mouse assessed as liver ALT level at 0.5 to 14.8 mg/kg, ip administered twice a week for 3 weeks measured after 72 hrs of last dose; format: toxicity, organism-based; design: dose 0.5-14.8 mg/kg, route intraperitoneal; conditions: in vivo
Outline: (§2)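 Male 6-week-old Balb/c mice dosed ip in PBS twice weekly for 3 weeks: 0.7–23 mg/kg (four levels) or 0.5–14.6/14.8 mg/kg. Killed 72 h after final dose. Plasma from cardiac-puncture blood, ALT on clinical bioanalyzer. Errors are SD.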

Mus musculus [9] = assay: Hepatotoxicity in BALB/c mouse assessed as liver ALT level at 0.7 to 23 mg/kg, ip administered twice a week for 3 weeks measured after 72 hrs of last dose; format: toxicity, organism-based; design: dose 0.7-23 mg/kg, route intraperitoneal; conditions: in vivo; outline: as §2
Mus musculus [10] = assay: Toxicity in BALB/c mouse assessed as effect on liver weight at 0.7 to 23 mg/kg, ip administered twice a week for 3 weeks measured after 72 hrs of last dose; format: organism-based; design: dose 0.7-23 mg/kg, route intraperitoneal; conditions: in vivo; outline: as §1
Mus musculus [11] = assay: Toxicity in BALB/c mouse assessed as effect on kidney weight at 0.7 to 23 mg/kg, ip administered twice a week for 3 weeks measured after 72 hrs of last dose; format: organism-based; design: dose 0.7-23 mg/kg, route intraperitoneal; conditions: in vivo; outline: as §1
Mus musculus [12] = assay: Toxicity in BALB/c mouse assessed as effect on body weight at 0.7 to 23 mg/kg, ip administered twice a week for 3 weeks measured after 72 hrs of last dose; format: organism-based; design: dose 0.7-23 mg/kg, route intraperitoneal; conditions: in vivo; outline: as §1
Mus musculus [13] = assay: Toxicity in BALB/c mouse assessed as increase in liver weight at 0.5 to 14.6 mg/kg, ip administered twice a week for 3 weeks measured after 72 hrs of last dose; format: organism-based; design: dose 0.5-14.6 mg/kg, route intraperitoneal; conditions: in vivo; outline: as §1
Mus musculus [14] = assay: Toxicity in BALB/c mouse assessed as effect on body weight at 0.5 to 14.6 mg/kg, ip administered twice a week for 3 weeks measured after 72 hrs of last dose; format: organism-based; design: dose 0.5-14.6 mg/kg, route intraperitoneal; conditions: in vivo; outline: as §1
Liver = assay: Drug level in BALB/c mouse liver assessed per gram of tissue at 37 mg/kg, ip administered once a week for 3 weeks measured after 72 hrs of last dose; format: ADME, organism-based; design: dose 37 mg/kg, route intraperitoneal; conditions: in vivo
Mus musculus [15] = assay: Hepatotoxicity in BALB/c mouse assessed as increase in liver ALT level at 0.5 to 14.6 mg/kg, ip administered twice a week for 3 weeks measured after 72 hrs of last dose; format: toxicity, organism-based; design: dose 0.5-14.6 mg/kg, route intraperitoneal; conditions: in vivo; outline: as §2

Row | Structure (SMILES) | Activity (Mus musculus [1]) | Activity (Mus musculus [2]) | Activity (Mus musculus [3]) | Activity (Mus musculus [4]) | Activity (Mus musculus [5]) | ED50 (Mus musculus [5]) | Tm (Nucleic Acid) | Activity [6] | IC50 [6] | Activity (Mus musculus [7]) | Activity (Mus musculus [8]) | Activity (Mus musculus [9]) | Activity (Mus musculus [10]) | Activity (Mus musculus [11]) | Activity (Mus musculus [12]) | Activity (Mus musculus [13]) | Activity (Mus musculus [14]) | Drug uptake (Liver) | Activity (Mus musculus [15])
1 | Cc1cn([C@@H]2O[C@]3(CO)CN(C)O[C@@H]2[C@@H]3OP(O)(=S)OC[C@]23CN(C)O[C@@H]([C@H](n4cc(C)c(=O)[nH]c4=O)O2)[C@@H]3OP(O)(=S)OC[C@H]2O[C@@H](n3cc(C)c(=O)[nH]c3=O)C[C@@H]2OP(O)(=S)OC[C@H]2O[C@@H](n3cnc4c(N)ncnc43)[C@H](O)[C@@H]2OP(O)(=S)OC[C@H]2O[C@@H](n3cnc4c(=O)[nH]c(N)nc43)[C@H](O)[C@@H]2OP(O)(=S)OC[C@H]2O[C@@H](n3ccc(N)nc3=O)[C@H](O)[C@@H]2OP(O)(=S)OC[C@H]2O[C@@H](n3cnc4c(N)ncnc43)[C@H](O)[C@@H]2OP(O)(=S)OC[C@H]2O[C@@H](n3ccc(N)nc3=O)[C@H](O)[C@@H]2OP(O)(=S)OC[C@H]2O[C@@H](n3cc(C)c(=O)[nH]c3=O)C[C@@H]2OP(O)(=S)OC[C@H]2O[C@@H](n3cnc4c(=O)[nH]c(N)nc43)[C@H](O)[C@@H]2OP(O)(=S)OC[C@H]2O[C@@H](n3cnc4c(=O)[nH]c(N)nc43)[C@H](O)[C@@H]2OP(O)(=S)OC[C@H]2O[C@@H](n3ccc(N)nc3=O)[C@H](O)[C@@H]2OP(O)(=S)OC[C@]23CN(C)O[C@@H]([C@H](n4cc(C)c(N)nc4=O)O2)[C@@H]3OP(O)(=S)OC[C@]23CN(C)O[C@@H]([C@H](n4cc(C)c(=O)[nH]c4=O)O2)[C@@H]3O)c(=O)nc1N (stereo not given in full) | Non-toxic | Non-toxic | Non-toxic | Toxic | Dose-dependent effect | 6 mg/kg | 58.6 °C | Dose-dependent effect | 2.5 nM | Active | Non-toxic |  |  |  |  |  |  |  | 
2 | COCCO[C@@H]1[C@H](OP(O)(=S)OC[C@H]2O[C@@H](n3cc(C)c(=O)[nH]c3=O)C[C@@H]2OP(O)(=S)OC[C@H]2O[C@@H](n3cnc4c(=O)[nH]c(N)nc43)[C@H](OCCOC)[C@@H]2OP(O)(=S)OC[C@H]2O[C@@H](n3cc(C)c(N)nc3=O)[C@H](OCCOC)[C@@H]2OP(O)(=S)OC[C@H]2O[C@@H](n3cc(C)c(=O)[nH]c3=O)C[C@@H]2OP(O)(=S)OC[C@H]2O[C@@H](n3cnc4c(N)ncnc43)[C@H](O)[C@@H]2OP(O)(=S)OC[C@H]2O[C@@H](n3cnc4c(=O)[nH]c(N)nc43)[C@H](O)[C@@H]2OP(O)(=S)OC[C@H]2O[C@@H](n3cc(C)c(N)nc3=O)C[C@@H]2OP(O)(=S)OC[C@H]2O[C@@H](n3cc(C)c(N)nc3=O)C[C@@H]2OP(O)(=S)OC[C@H]2O[C@@H](n3cc(C)c(=O)[nH]c3=O)C[C@@H]2OP(O)(=S)OC[C@H]2O[C@@H](n3cc(C)c(N)nc3=O)C[C@@H]2OP(O)(=S)OC[C@H]2O[C@@H](n3cc(C)c(=O)[nH]c3=O)C[C@@H]2OP(O)(=S)OC[C@H]2O[C@@H](n3cnc4c(=O)[nH]c(N)nc43)[C@H](O)[C@@H]2OP(O)(=S)OC[C@H]2O[C@@H](n3cnc4c(=O)[nH]c(N)nc43)[C@H](O)[C@@H]2OP(O)(=S)OC[C@H]2O[C@@H](n3cnc4c(N)ncnc43)[C@H](O)[C@@H]2OP(O)(=S)OC[C@H]2O[C@@H](n3cc(C)c(=O)[nH]c3=O)C[C@@H]2OP(O)(=S)OC[C@H]2O[C@@H](n3cc(C)c(=O)[nH]c3=O)C[C@@H]2OP(O)(=S)OC[C@H]2O[C@@H](n3cc(C)c(=O)[nH]c3=O)C[C@@H]2OP(O)(=S)OC[C@H]2O[C@@H](n3cnc4c(=O)[nH]c(N)nc43)[C@H](OCCOC)[C@@H]2OP(O)(=S)OC[C@H]2O[C@@H](n3cnc4c(N)ncnc43)[C@H](OCCOC)[C@@H]2O)[C@@H](CO)O[C@H]1n1cc(C)c(N)nc1=O (stereo not given in full) |  |  |  |  |  | 10 mg/kg | 67.9 °C | Dose-dependent effect | 1 nM |  |  | Non-toxic | Non-toxic | Non-toxic | Non-toxic |  |  |  | 
3 | Cc1cn([C@@H]2O[C@]3(CO)CO[C@@H]2[C@@H]3OP(O)(=S)OC[C@]23CC([C@H](n4cc(C)c(=O)[nH]c4=O)O2)[C@@H]3OP(O)(=S)OC[C@H]2O[C@@H](n3cc(C)c(=O)[nH]c3=O)C[C@@H]2OP(O)(=S)OC[C@H]2O[C@@H](n3cnc4c(N)ncnc43)[C@H](O)[C@@H]2OP(O)(=S)OC[C@H]2O[C@@H](n3cnc4c(=O)[nH]c(N)nc43)[C@H](O)[C@@H]2OP(O)(=S)OC[C@H]2O[C@@H](n3ccc(N)nc3=O)[C@H](O)[C@@H]2OP(O)(=S)OC[C@H]2O[C@@H](n3cnc4c(N)ncnc43)[C@H](O)[C@@H]2OP(O)(=S)OC[C@H]2O[C@@H](n3ccc(N)nc3=O)[C@H](O)[C@@H]2OP(O)(=S)OC[C@H]2O[C@@H](n3cc(C)c(=O)[nH]c3=O)C[C@@H]2OP(O)(=S)OC[C@H]2O[C@@H](n3cnc4c(=O)[nH]c(N)nc43)[C@H](O)[C@@H]2OP(O)(=S)OC[C@H]2O[C@@H](n3cnc4c(=O)[nH]c(N)nc43)[C@H](O)[C@@H]2OP(O)(=S)OC[C@H]2O[C@@H](n3ccc(N)nc3=O)[C@H](O)[C@@H]2OP(O)(=S)OC[C@]23CO[C@@H]([C@H](n4cc(C)c(N)nc4=O)O2)[C@@H]3OP(O)(=S)OC[C@]23CC([C@H](n4cc(C)c(=O)[nH]c4=O)O2)[C@@H]3O)c(=O)nc1N (stereo not given in full) |  |  |  |  |  | 3 mg/kg |  |  | 1.3 nM |  |  |  |  |  |  | Toxic | Toxic | 30 µg/g | Toxic
